This experiment has as its target T1, 5-hydroxytryptamine receptor 1A (Homo sapiens, UniProt P08908).
T1 sequence (P08908 whole entry): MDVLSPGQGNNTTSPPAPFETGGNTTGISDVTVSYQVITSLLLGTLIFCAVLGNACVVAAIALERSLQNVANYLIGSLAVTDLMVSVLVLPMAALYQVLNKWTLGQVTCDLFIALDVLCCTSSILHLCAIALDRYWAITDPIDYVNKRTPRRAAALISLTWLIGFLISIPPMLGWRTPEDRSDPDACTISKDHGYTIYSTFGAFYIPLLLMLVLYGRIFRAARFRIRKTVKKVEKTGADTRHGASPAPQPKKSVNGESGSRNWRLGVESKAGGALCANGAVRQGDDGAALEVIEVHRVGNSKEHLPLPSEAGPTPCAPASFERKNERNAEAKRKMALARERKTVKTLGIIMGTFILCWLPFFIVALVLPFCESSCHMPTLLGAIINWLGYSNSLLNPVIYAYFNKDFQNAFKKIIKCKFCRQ
The experiment can be described thus: Displacement of [3H]8-OH-DPAT from human 5HT1A receptor expressed in HEK cells. Type of experiment: cell-based, HEK293. The method, boiled down: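 Assay used HEK-h5-HT1A cells with 0.5 nM [3H]8-OH-DPAT, and nonspecific binding defined by 1 μM dihydroergotamine. Ki came from standard competition conditions, as mean ± SEM of replicate assays.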
On the technique in general: Loss of bound radioactivity is the signal in a displacement assay; it reports binding, not function.

What is called Ki is the dissociation constant of the complex between target and ligand, obtained from inhibition or displacement. Turning to `COc1cc2c(cc1OC)CN(CCCCn1cc(-c3ccc(F)cc3)c3ccccc31)CC2`, the Ki is 1510 nM.

The record behind these values is ChEMBL document CHEMBL1828538, “Synthesis and pharmacological evaluation of indole-based sigma receptor ligands” (Eur J Med Chem, 2011).
